Source: ChEMBL document CHEMBL1781875, “Chemoenzymatic synthesis with lipase catalyzed resolution and evaluation of antitumor activity of (R/S)-2-[2-hydroxy-3-(4-phenylpiperazin-1-yl)propyl]-1H-pyrrolo[3,4-b]quinolin-3(2H)-one” (Eur J Med Chem, 2011)

Assays:
SK-N-SH [1] = test: Cytotoxicity against human SK-N-SH cells assessed as cell viability at 0.1 uM after 48 hrs by MTT assay relative to untreated control; format: functional; settings: read-out: Activity
Summary of the method: (§1)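 Exponentially growing cells seeded at 2.0 × 10⁴ per well in 24-well plates, drug-treated in triplicate for 48 h at 37 °C under 5% CO₂. MTT in RPMI-1640 was added, followed by 2–3 h at 37 °C. Formazan was dissolved in DMSO and OD read at 540 nm. Viability is given as % of untreated cells (100%), mean ± SEM of three determinations.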

A549 [2] = test: Cytotoxicity against human A549 cells assessed as cell viability at 0.1 uM after 48 hrs by MTT assay relative to untreated control; format: functional; settings: A549, 48 h, read-out: Activity; summary of the method: as §1
SK-N-SH [3] = test: Cytotoxicity against human SK-N-SH cells assessed as cell viability at 1 uM after 48 hrs by MTT assay relative to untreated control; format: functional; settings: read-out: Activity; summary of the method: as §1
A549 [4] = test: Cytotoxicity against human A549 cells assessed as cell viability at1 uM after 48 hrs by MTT assay relative to untreated control; format: functional; summary of the method: as §1
SK-N-SH [5] = test: Cytotoxicity against human SK-N-SH cells assessed as cell viability at 5 uM after 48 hrs by MTT assay relative to untreated control; format: functional; settings: read-out: Activity; summary of the method: as §1
A549 [6] = test: Cytotoxicity against human A549 cells assessed as cell viability at 5 uM after 48 hrs by MTT assay relative to untreated control; format: functional; settings: A549, 48 h, read-out: Activity; summary of the method: as §1
SK-N-SH [7] = test: Cytotoxicity against human SK-N-SH cells assessed as inhibition of cell growth after 48 hrs by MTT assay; format: functional, cell-based; summary of the method: as §1
SK-N-SH [8] = test: Cytotoxicity against human SK-N-SH cells assessed as cell viability at 10 uM after 48 hrs by MTT assay relative to untreated control; format: functional; settings: read-out: Activity; summary of the method: as §1
A549 [9] = test: Cytotoxicity against human A549 cells assessed as cell viability at 10 uM after 48 hrs by MTT assay relative to untreated control; format: functional; settings: A549, 48 h, read-out: Activity; summary of the method: as §1
SK-N-SH [10] = test: Cytotoxicity against human SK-N-SH cells assessed as cell viability at 25 uM after 48 hrs by MTT assay relative to untreated control; format: functional; settings: read-out: Activity; summary of the method: as §1
A549 [11] = test: Cytotoxicity against human A549 cells assessed as cell viability at 25 uM after 48 hrs by MTT assay relative to untreated control; format: functional; settings: A549, 48 h, read-out: Activity; summary of the method: as §1
SK-N-SH [12] = test: Cytotoxicity against human SK-N-SH cells assessed as cell viability at 50 uM after 48 hrs by MTT assay relative to untreated control; format: functional; settings: read-out: Activity; summary of the method: as §1
A549 [13] = test: Cytotoxicity against human A549 cells assessed as cell viability at 50 uM after 48 hrs by MTT assay relative to untreated control; format: functional; settings: A549, 48 h, read-out: Activity; summary of the method: as §1
A549 [14] = test: Cytotoxicity against human A549 cells assessed as inhibition of cell growth after 48 hrs by MTT assay; format: functional, cell-based; settings: A549, 48 h; summary of the method: as §1

Compound: COc1cccc2c1C(=O)c1c(O)c3c(c(O)c1C2=O)C[C@@](O)(C(=O)CO)C[C@@H]3O[C@H]1C[C@H](N)[C@H](O)[C@H](C)O1 [DOXORUBICIN]
- viability at 0.1 µM (SK-N-SH [1]): 72.5%
- viability at 0.1 µM (A549 [2]): 76.6%
- viability at 1 µM (SK-N-SH [3]): 60.8%
- Activity (A549 [4]): 65.33%
- viability at 5 µM (SK-N-SH [5]): 51%
- viability at 5 µM (A549 [6]): 33.9%
- IC50 (SK-N-SH [7]): 19.9 µM

Compound: O=C1c2nc3ccccc3cc2CN1C[C@@H](O)CN1CCN(c2ccccc2)CC1
- viability at 10 µM (SK-N-SH [8]): 76.8%
- viability at 10 µM (A549 [9]): 90.7%
- viability at 25 µM (SK-N-SH [10]): 69.1%
- viability at 25 µM (A549 [11]): 81.8%
- viability at 50 µM (SK-N-SH [12]): 49.4%
- viability at 50 µM (A549 [13]): 74.7%
- IC50 (SK-N-SH [7]): 16.2 µM
- IC50 (A549 [14]): 54.8 µM

Compound: CC(=O)O[C@H](CN1CCN(c2ccccc2)CC1)CN1Cc2cc3ccccc3nc2C1=O
- viability at 10 µM (SK-N-SH [8]): 95.5%
- viability at 10 µM (A549 [9]): 98.4%
- viability at 25 µM (SK-N-SH [10]): 84.2%
- viability at 25 µM (A549 [11]): 85.6%
- viability at 50 µM (SK-N-SH [12]): 79.3%
- viability at 50 µM (A549 [13]): 83.3%
- IC50 (SK-N-SH [7]): 67.8 µM
- IC50 (A549 [14]): 72.7 µM

Compound: O=C1c2nc3ccccc3cc2CN1CC(O)CN1CCN(c2ccccc2)CC1 (racemic)
- viability at 10 µM (SK-N-SH [8]): 78.3%
- viability at 10 µM (A549 [9]): 96.5%
- viability at 25 µM (SK-N-SH [10]): 73.5%
- viability at 25 µM (A549 [11]): 85.5%
- viability at 50 µM (SK-N-SH [12]): 70.5%
- viability at 50 µM (A549 [13]): 78.7%
- IC50 (SK-N-SH [7]): 65.1 µM
- IC50 (A549 [14]): 63.2 µM
